WT yeast gro inh = growth inhibition of WT yeast, mitochondrial fusion screen; inhibition, % at 10 µM; AID 1362; mitochondrial fusion phenotypic screen, WT strain; 190,000 compounds, 2.1% hits; in the data active = inhibition above about 58%; tested in S. cerevisiae
Diaph act CS = diaphorase activation or chemical reduction counter-screen | Diaphorase/resazurin coupled assay, resorufin fluorescence, 16 min; hits give high values; 1 = vehicle wells, 0 = NADH-free wells | 190,000 compounds, 0.005% hits | activation factor at 20 µM;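 active = diaphorase activity raised at least twofold by the compound at 20 µM; inactive = activation factor below 2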
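Material: purified diaphorase enzyme from Clostridium kluyveri / Medium: HEPES pH 7.4 buffer with MgCl2 and Tween 20 / Schedule: enzyme reaction of 16 min at room temperature / Measured by: resorufin fluorescence, excitation 544 nm, emission 590 nm / Evaluation: rise in resorufin formation, marking diaphorase activation or chemical reduction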
Lmaj promast = reduces viability of Leishmania major promastigotes; resazurin fluorescence viability; inhibition, % at 10 µM; 200,000 compounds, 9% hits; AID 1063;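 also: promastigotes grown with compound for 44 hours at 28 °C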
Diaphorase inh = diaphorase inhibition or chemical oxidation counter-screen; diaphorase resazurin-to-resorufin fluorescence, NADH, 16 min; bacterial (C. kluyveri) enzyme, not human; 190,000 compounds, 0.69% hits; inhibition, % at 20 µM;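 active = primary screen inhibition at 20 µM above a set limit, cut at about 50% in these data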;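 also: plate controls were DMSO with full reaction for no effect and wells lacking NADH for full effect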
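Test system: diaphorase enzyme from Clostridium kluyveri; amount: diaphorase at 0.14 U/mL in enzyme working solution; detection: fluorescence of resorufin formed from resazurin, Ex 544/Em 590 nm; times: reaction incubation of 16 min at room temperature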
G6PDH counter = inhibits Leuconostoc G6PDH, flagging false hits in G6PDH-based assays; Purified L. mesenteroides G6PDH, diaphorase/resazurin coupled fluorescence, 45 min; inhibition, % at 5 µM; 200,000 compounds, 0.12% hits
* hit, by the source's call; nt = not tested or not shown. This is a sample that favours compounds with a hit; in the whole collection about 11% have one here. Rule as the data show it, unless noted: active = inhibition above about 50%; inactive = the rest.

SMILES	WT yeast gro inh	Diaph act CS	Lmaj promast	Diaphorase inh	G6PDH counter
Nc1nnc(-c2cc3c(ccc4ccccc43)oc2=O)s1	32.5	0.9	80.5*	6.8	3.1
COCCNC(=S)N(Cc1cccs1)Cc1cc2cccc(C)c2[nH]c1=O	10.9	0.9	24.8	9.7	10.6
COc1ccc(-c2nc3oc4cc(OC)ccc4c(=O)c3c(=O)n2Cc2ccco2)cc1	32.5	0.8	73.2*	22.6	-46.9
CN1CCN(C2=C(Cl)C(=O)N(CCc3ccccc3)C2=O)CC1	5.0	0.8	93.4*	24.3	-12.5
COc1ccc(N=CC2=C(Nc3ccc(OC)cc3)c3c(C)nn(-c4ccccn4)c3CC2)cc1	nt	nt	100.2*	nt	nt
COc1ccc(CN=C2NN=C(c3cccc(OC)c3)CS2)cc1	7.4	1	87.5*	4.8	4.5
N#CC1=C(N)C(C#N)(C#N)C(c2cccnc2)C2CCCC=C12 (centres undefined)	-1.5	0.9	33.0	10.2	13.9
CN1CCN(C(c2cccnc2)c2ccc3cccnc3c2O)CC1 (centres undefined)	-1.1	0.7	33.1	32.8	46.7
O=[N+]([O-])c1cc(C(F)(F)F)ccc1N1CCN(S(=O)(=O)c2ccc3c(c2)CCCC3)CC1	20.2	0.9	66.5*	14.3	-5.4
Cc1cccc(NC(=S)N2CCN(c3cc(C)ccc3C)CC2)c1	27.9	0.9	80.1*	8.9	8.1
C=CCNc1nc(NCc2ccccc2)c(C#N)c2c1CN(C)CC2	-7.3	0.4	31.1	63.4*	11.9
Cc1cccc2sc(NNC(=O)c3cc(-c4cccs4)nc4ccccc34)nc12	59.0*	1	-8.3	0.5	9.6
CCn1c(C)cs/c1=N\C(=S)Nc1ccccc1C	61.8*	0.8	21.8	23.3	-16.7
O=C1/C(=C/c2cccc([N+](=O)[O-])c2)CCc2ccccc21	54.7	0.9	95.4*	7.3	4.1
Cc1ccc(O)c(C(=O)CC(=O)c2cccc(F)c2)c1	66.0	1	60.0*	3.3	8.2
CNCCCOc1ccc(C(C)(C)c2ccccc2)cc1	22.8	1	99.9*	-2.3	2.9
N#Cc1c(-c2ccccc2)cc(-c2ccccc2)nc1SCc1nnc(-c2ccccc2)o1	-7.5	0.9	60.0*	10.2	4.6
O=C(COC(=O)C12CC3CC(CC(C3)C1)C2)Nc1nccs1	3.7	1.1	8.1	-13.3	10.6
COc1cc2c(cc1NC(=S)NC(=O)/C=C/c1ccc(OC)c(OC)c1)oc1ccccc12	2.9	0.9	46.4	6.4	15.1
COc1cc(CNC2CCCCCCC2)cc(Br)c1OCC#N	-6.1	0.9	75.1*	10.4	3.6
Cn1c(/N=C/c2cccs2)nc2ccccc21	5.5	1	19.0	3.2	4.6
Cc1ccccc1C(=O)NC(C(=O)Nc1nc2c(s1)CCCC2)C(C)C (centres undefined)	22.2	0.8	50.1*	18.6	10.2
CCOC(=O)c1ccc(S(=O)(=O)NCC(c2ccc(N(C)C)cc2)c2c[nH]c3ccccc23)cc1 (centres undefined)	23.1	0.9	0.6	8.5	3.7
CCCCCOCC1CC(C/C(C)=N/Nc2nc(-c3ccccc3)cs2)C(=O)O1 (centres undefined)	-0.4	0.8	1.1	15.9	10.2
Cc1ccc2[nH]c(=O)c(C(c3nnnn3C3CCCC3)N3CCCc4ccccc43)cc2c1 (centres undefined)	0.0	0.4	40.2	62.1*	0.2
SMILES	WT yeast gro inh	Diaph act CS	Lmaj promast	Diaphorase inh	G6PDH counter
CCN(CC)CC(C)CNC(=O)CC(C(=O)N1CCc2ccccc21)n1ccnc1 (centres undefined)	18.2	0.9	-4.4	7.5	2.8
Cc1nn(-c2ccccc2)c(Cl)c1/C=N/Nc1nnc(C)c(=O)[nH]1	-12.9	1	5.0	-3.8	7.6
CCCn1nnnc1NC(=O)c1cc(Cl)ccc1Cl	-3.4	0.8	-1.9	19.2	-1.5
COc1ccc(CCNC(=O)COC(=O)/C=C/c2cc(OC)c(OC)c(OC)c2)cc1OC	-20.1	0.9	-1.2	6.8	3.0
CN(C)c1ccnc(NCc2ccccc2)c1C#N	-28.2	0.9	0.6	9.0	9.3
CC(C)c1csc(CN2CCC(CO)(Cc3cccc(F)c3)CC2)n1	-3.3	1.1	-3.0	-11.0	12.8
O=C(Nc1cccc(C(F)(F)F)c1)c1cccnc1	17.1	0.9	0.6	10.5	-15.7
COc1ccc(CC(=O)Nc2nc3ccc(F)cc3s2)cc1S(=O)(=O)N1CCOCC1	0.8	0.7	90.2*	28.4	-32.9
O=C(NCC(c1cccs1)N1CCOCC1)c1cc2ccccc2o1 (centres undefined)	3.0	0.9	1.0	8.8	1.7
Cc1cc2c(c(Sc3ccccc3)n1)C(=O)OC2	-2.6	1	-11.7	3.2	7.6
Cc1cc(C)c(C(N)=O)c(Nc2cccc3ccccc23)n1	62.4*	0.1	-5.2	91.4*	4.4
CCOc1nc(NCCN2CCOCC2)nc(Nc2ccc([N+](=O)[O-])cc2)n1	-1.2	0.8	32.8	20.9	1.6
O=S(=O)(/N=C/c1c(O)ccc2ccccc12)c1cccs1	-6.3	0.7	-9.9	32.2	57.3*
CN(Cc1cn(C)nc1-c1ccccc1F)CC1CCCCO1 (centres undefined)	7.1	0.9	-3.5	8.7	2.9
O=C(c1cccs1)N1CCN(C2CCCCC2)CC1	-13.5	0.9	83.2*	13.6	12.3
C/C(=N\NC(=O)c1cccc(S(=O)(=O)N2CCCC2)c1)c1cccs1	4.9	1	-3.0	0.4	2.3
Cc1ccc(C(c2nnnn2C2CCCC2)N2CCc3ccccc32)cc1 (centres undefined)	11.7	0.9	13.4	12.1	13.4
c1ccc(CN=C2NN=C(c3cc4ccccc4o3)CS2)cc1	-4.0	0.8	0.0	21.2	5.5
CC(C)(C)NC(=O)c1ccc(NC(=O)CSc2ccccc2)cc1	-1.2	0.9	0.7	10.0	3.5
FC(F)(F)c1ccc(N2CCN(c3cc(-c4ccccc4)nc4ncnn34)CC2)nc1	63.6*	0.7	26.6	27.8	4.4
CCN(CC)CCNC(C(=O)Nc1cc(C(F)(F)F)ccc1Cl)c1ccccc1 (centres undefined)	2.4	0.9	1.7	7.8	-13.3
CSc1ccccc1NC(=S)N/N=C/c1cccn1Cc1ccc(F)cc1	64.7*	0.9	26.1	6.3	5.4
COc1cccc(NC(=S)NCCC(c2ccccc2)c2ccccc2)c1	76.4*	1	100.4*	-0.1	-3.1
COCCNCCCCOc1ccc(C)cc1[N+](=O)[O-]	3.5	0.9	74.2*	12.7	20.4
CC(=O)c1ccc(NC(=O)N2CCN(c3cccc(Cl)c3)CC2)cc1	25.7	1	58.8*	2.4	-32.6
Cn1c(SCC(=O)Nc2cccc(F)c2)nc2c([nH]c3ccccc32)c1=O	3.4	1	-0.2	-3.7	-3.5

Assay outcomes (PubChem BioAssay)
